Data set [1] can be described thus: Drug uptake in BALB/c mouse spleen at 25 mg/kg, po via gavage measured after 4 hrs post dose by […]. The note with it: read-out: Drug uptake. The format is ADME, organism-based. In a few lines:
(§1)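 BALB/c mice get a single oral gavage dose of 25 mg/kg; tissues are collected 4 h post-dose. About 100 mg tissue is diluted 5-fold in PBS and homogenized. Homogenate is extracted as for plasma (ketoconazole internal standard, acetonitrile extraction) and quantified by HPLC-UV at 291 nm, 0.1 μM detection limit, n=2.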

Data set [2] concerns Mus musculus. Kind of data set: Toxicity in Swiss Webster mouse assessed as effect on liver weight at 200 mg/kg, po administered as single dose measured after 48 hrs. The format is organism-based. As to conditions: in vivo. In short, it runs like this: (§2)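 Swiss Webster mice (21–23 g, n=3) get a single oral 200 mg/kg dose, given as in the PK study. They are inspected for toxic and sub-toxic signs per OECD guidelines (behaviour, motility, neurological state, skin, fur), and body weight is tracked 0–48 h. At 48 h, mice are euthanized and organ weights are normalized to body weight. Blood is taken for haematology and plasma biochemistry.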

A short description of data set [3]: Half life in Sprague-Dawley rat liver microsomes at 1 uM preincubated for 5 mins followed by NADPH addition and measured by LC/MS/MS analysis. The format is ADME, microsome. The note with it: microsomes, 1 µM.
Data set [4] is described as follows: Drug uptake in BALB/c mouse brain at 25 mg/kg, po via gavage measured after 4 hrs post dose by […]. The data set is classed as ADME, organism-based. The note with it: read-out: Drug uptake. In a few lines:
as §1

For data set [5], the target named is Sterol 14-alpha demethylase (Trypanosoma cruzi (strain CL Brener), UniProt Q7Z1V1). Kind of data set: Binding affinity to Trypanosoma cruzi Y CYP51A expressed in Escherichia coli. In a few lines: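 Recombinant CYP51A from Y strain T. cruzi, expressed in E. coli and purified, titrated spectrally at 0.5 μM P450 in 5 cm path cuvettes with ligand over 0.1–1 μM. Type of absorbance change in difference spectra Δ(A430-A411) plotted against ligand concentration. Apparent Kd obtained by fitting to the Morrison quadratic tight-binding equation by nonlinear regression.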
Sequence of Sterol 14-alpha demethylase (Q7Z1V1 whole entry): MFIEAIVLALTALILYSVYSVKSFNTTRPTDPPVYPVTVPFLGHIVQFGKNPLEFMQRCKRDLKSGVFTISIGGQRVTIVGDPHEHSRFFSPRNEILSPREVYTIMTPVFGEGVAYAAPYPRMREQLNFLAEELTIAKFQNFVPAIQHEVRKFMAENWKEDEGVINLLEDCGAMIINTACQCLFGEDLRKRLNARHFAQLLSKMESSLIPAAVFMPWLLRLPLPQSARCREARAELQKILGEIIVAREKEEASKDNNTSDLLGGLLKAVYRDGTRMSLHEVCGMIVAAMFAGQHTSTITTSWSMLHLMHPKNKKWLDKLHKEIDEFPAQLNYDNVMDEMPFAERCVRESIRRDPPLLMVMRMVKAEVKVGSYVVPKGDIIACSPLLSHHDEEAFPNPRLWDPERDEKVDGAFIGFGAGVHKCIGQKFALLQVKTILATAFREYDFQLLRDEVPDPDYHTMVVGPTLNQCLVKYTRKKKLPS

Data set [6] deals with Lanosterol 14-alpha-demethylase (Trypanosoma brucei brucei (strain 927/4 GUTat10.1)) (UniProt Q385E8). Kind of data set: Inhibition of Trypanosoma brucei […] CYP51 expressed in Escherichia coli using [3-3H]-obtusifoliol as substrate after 60 mins by LC-MS analysis. In a few lines: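 Reconstituted reaction: 1 μM purified CYP51, 2 μM T. brucei NADPH-P450 reductase, 100 μM dilauroylphosphatidylcholine, isocitrate dehydrogenase/isocitrate regeneration, 50 mM K phosphate pH 7.2, 10% glycerol. [3-3H]sterol substrate at 50 μM final (eburicol for T. cruzi; obtusifoliol for T. brucei and L. infantum) with inhibitor at 1.1 μM final. Preincubate 60 s at 37 °C, start with 100 μM NADPH, run 60 min, EtOAc extraction. Gives % inhibition of 14α-demethylation, triplicate, mean ± SD.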
Sequence of Lanosterol 14-alpha-demethylase (Trypanosoma brucei brucei (strain 927/4 GUTat10.1)) (Q385E8 1-481): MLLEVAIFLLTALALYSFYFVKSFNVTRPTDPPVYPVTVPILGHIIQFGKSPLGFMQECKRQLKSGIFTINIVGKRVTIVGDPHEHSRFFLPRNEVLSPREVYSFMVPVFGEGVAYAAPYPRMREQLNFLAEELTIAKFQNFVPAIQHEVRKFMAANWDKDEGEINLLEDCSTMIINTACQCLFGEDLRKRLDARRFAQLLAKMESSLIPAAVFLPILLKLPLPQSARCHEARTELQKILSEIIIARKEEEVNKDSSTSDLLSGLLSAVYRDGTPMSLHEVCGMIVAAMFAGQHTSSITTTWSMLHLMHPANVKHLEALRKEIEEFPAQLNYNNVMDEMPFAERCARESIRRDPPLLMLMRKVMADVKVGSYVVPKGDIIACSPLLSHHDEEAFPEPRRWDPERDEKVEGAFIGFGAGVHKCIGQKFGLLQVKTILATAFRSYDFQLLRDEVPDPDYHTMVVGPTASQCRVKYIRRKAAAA

Data set [7] concerns Mus musculus. Kind of data set: Toxicity in Swiss Webster mouse assessed as effect on neurological conditions at 200 mg/kg, po administered as single dose measured after 48 hrs. The format is organism-based. The note with it: in vivo. In a few lines:
as §2

Data set [8] is described as follows: Half life in human liver microsomes at 1 uM preincubated for 5 mins followed by NADPH addition and measured by LC/MS/MS analysis. The format is ADME, microsome. The note with it: microsomes, 1 µM.
The test system of another data set is Trypanosoma cruzi. Kind of data set: Antiparasitic activity against GFP-expressing Trypanosoma cruzi Y amastigote formss infected in cardiomyocytes assessed as reduction in rate of parasite multiplication within infected cardiomyocytes measured at 72 hrs post infection by fluorescence microscopy. The format is functional, organism-based. In a few lines:
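GFP-expressing trypomastigotes (Tulahuen or Y strain) infect cardiomyocyte monolayers at 10 parasites per cell, in DMEM + 10% FBS. Unbound parasites are washed off. At 24 h of infection, inhibitors at 0.5–25 nM in DMSO/DMEM are added and cultured 48 h. Read-out is at 72 h post-infection as GFP fluorescence (RFU) after PBS wash; microscopy uses paraformaldehyde fixation, DAPI and phalloidin stain. Triplicate.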

Data set [9] in a line: Drug uptake in BALB/c mouse heart at 25 mg/kg, po via gavage measured after 4 hrs post dose by […]. The format is ADME, organism-based. The note with it: read-out: Drug uptake. In a few lines: as §1
The test system of data set [10] is Mus musculus. The data set can be described thus: Toxicity in Swiss Webster mouse assessed as effect on biochemical plasma parameters at 200 mg/kg, po administered as single dose measured after 48 hrs. The data set is classed as organism-based. The note with it: in vivo. In a few lines: as §2
The nature of data set [11]: Intrinsic clearance in CD1 mouse liver microsomes at 1 uM preincubated for 5 mins followed by NADPH addition and measured after 45 mins by LC/MS/MS analysis. As to conditions: read-out: CLH. The data set is classed as ADME, microsome.

The source made the active and inactive calls. The calls are words filed in the database; no cut-off is given here.

Regarding `O=C(N[C@@H](Cn1ccnc1)c1c(F)cc(-c2ccc(F)cc2)cc1F)c1ccc(-c2nnc(-c3ccccc3)o2)cc1`, the concentration at 4 h in [1] is 63 µM; in data set [4], 3 µM; in [9] it was 56 µM. Besides, the Activity result with Mus musculus [2], in the data set on Mus musculus [7] and with Mus musculus [10] was “Non-Toxic” throughout. In addition, the t1/2 in [3] worked out at 50 min; in data set [8] it was 64 min. In addition, in [5], the Kd worked out at 8.4 nM. In addition, the inhibition result in data set [6] is “Active”. In addition, the EC50 in the data set on Trypanosoma cruzi came out at 1 nM. For the same compound, the CLint scaled at 1 µM in data set [11] came to 14.2 L/h/kg.
